From PubChem BioAssay
Sampled rows, rich in hits. Any-hit rate of the full collection: about 1.3%.
TDP2 absorb – TDP2 (human) inhibition, absorbance primary screen; O95551; recombinant TDP2, T5PNP hydrolysis, p-nitrophenol absorbance 415 nm; inhibition, % at 12.8 µM; 370,000 tested, 0.34% active; AID 720702;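 active = inhibition above the mean of all tested compounds plus 3 SD, set per campaign, cut at about 25% in these data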;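 also: 0% = DMSO with enzyme and 100% = buffer with substrate but no TDP2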
Target sequence (O95551 whole entry, looked up): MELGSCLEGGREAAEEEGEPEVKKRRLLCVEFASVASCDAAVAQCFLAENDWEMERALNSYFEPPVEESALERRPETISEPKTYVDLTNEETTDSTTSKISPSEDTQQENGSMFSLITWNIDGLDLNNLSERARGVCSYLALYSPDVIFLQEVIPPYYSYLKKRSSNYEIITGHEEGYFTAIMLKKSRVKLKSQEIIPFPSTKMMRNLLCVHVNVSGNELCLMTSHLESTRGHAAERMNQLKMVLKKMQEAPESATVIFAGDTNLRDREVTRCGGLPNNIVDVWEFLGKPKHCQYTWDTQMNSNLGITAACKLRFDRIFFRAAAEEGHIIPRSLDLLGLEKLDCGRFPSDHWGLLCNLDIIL
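System – recombinant human TDP2 · Amount – 120 nM TDP2 per well · Buffer or medium – Mg2+-containing Tris-HCl buffer, pH 7.5 · Reagent – T5PNP substrate, 5 mM · Dosing – 12.8 µM single point, 1% DMSO · Incubation – 2 h at 37 °C · Measured by – epi absorbance · Read-out basis – percent inhibition · Benchmarks – high control without enzyme, low control DMSO plus TDP2 · Repeats – singlicate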
Casp6 inh – blocks human caspase-6 cleavage activity. P55212. purified caspase-6, Z-VEID-R110 cleavage fluorescence. inhibition, % at 12.5 µM. 350,000 tested, 0.53% active;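 active = mean inhibition across replicates at least about 35%, with every replicate also reaching that limit, limit read from the data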;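 also: 0% = median of neutral control wells and 100% = no fluorescence left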
LEDGF integ inh – blocks HIV-1 LEDGF/p75-dependent DNA integration | TR-FRET IN-LEDGF/p75 DNA integration, Eu/Cy5 | 370,000 tested, 0.64% active | inhibition, % at 3.7 µM;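 active = inhibition above the screen-wide mean plus 3 SD, cut at about 13% in these data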;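 also: signal is the Cy5 over europium emission ratio at 671 and 618 nm; 0% = plate median of compound wells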
ASAP1 GAP inh – inhibitors of human ASAP1 ArfGAP activity. 360,000 tested, 0.19% active. Q9ULH1. ASAP1-stimulated ARF1 GTP hydrolysis, GDP FP detection. inhibition, % at 16.5 µM; in the data active = inhibition above about 25%;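 also: 0% = vehicle with enzyme and substrate and 100% = no enzyme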
ARFGAP1 inh – inhibits rat ARF GTPase activating protein 1; inhibition, % at 16.5 µM; Arfgap1-stimulated ARF1 GTP hydrolysis, GDP FP detection; 360,000 tested, 0.26% active; AID 651572;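 active = inhibition above a per-plate limit, mean inhibition of low control wells plus 3 SD, cut at about 25% in these data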;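 also: 0% = DMSO wells with enzyme and 100% = wells lacking Arfgap1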
Target sequence (Q62848 1-136 limits assumed): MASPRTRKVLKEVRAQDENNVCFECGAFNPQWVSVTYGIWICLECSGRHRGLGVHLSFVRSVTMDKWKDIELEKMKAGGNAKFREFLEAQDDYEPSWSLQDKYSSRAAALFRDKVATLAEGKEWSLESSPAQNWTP
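material = rat Arfgap1 catalytic domain, aa 1-136 | also added = human ARF1(Δ1-17)-GTP substrate | compound dosing = one concentration, 16.5 µM, DMSO 1.26% | times = GTP hydrolysis reaction 2 h at 25 °C | measured by = FP, GDP Alexa 633 tracer displaced from anti-GDP antibody, 620/688 nm | evaluation = percent inhibition of Arfgap1-stimulated GTP hydrolysis | replication = single well per compound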
ASAP1 inh confirm – ASAP1 inhibition confirmed; shares compounds with ASAP1 GAP inh; ASAP1-stimulated Arf1 GTPase, GDP fluorescence polarization; inhibition, % at 16.5 µM; 620 tested, 37% active; AID 624431;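 active = mean inhibition over triplicates exceeds the hit threshold derived for the earlier primary screening run, cut at about 25% in these data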
* hit, by the source's call; / = no result shown.

SMILES | TDP2 absorb | Casp6 inh | LEDGF integ inh | ASAP1 GAP inh | ARFGAP1 inh | ASAP1 inh confirm
Cn1nc(C(C)(C)C)cc1NC(=O)C1(C)CCN1C(=O)C1(c2ccccc2)CC1 (stereo unspecified) | -10.1 | -1.6 | 0.5 | 25.4* | -2.6 | 0.2
COc1ccc(-n2c(SCC(=O)Nc3ccc(NC(C)=O)cc3)nc3ccccc3c2=O)cc1 | 9.7 | -0.3 | -0.5 | 27.3* | 9.6 | 3.7
Cc1ccc(-c2[nH]nc(N)c2N=Nc2ccccc2C)cc1 | -1.2 | / | 3.8 | 27.0* | 19.2 | 20.3
CCOC(=O)/C(C#N)=C/c1cccn1-c1ccc(Cl)cc1 | -19.6 | -1.7 | 1.4 | 1.2 | 5.5 | /
C=CCn1c(SCc2ccc(C(=O)Nc3nccs3)cc2)nnc1-c1ccc(C)c(Cl)c1 | 1.8 | / | 0.5 | 5.4 | 2.1 | /
COc1cc(O)cc(/C=C/c2ccccc2)c1 | 0.5 | 2.4 | 0.2 | 26.6* | 4.0 | 9.0
C#CCN1C(=O)C(O)(CC(=O)/C=C/c2ccco2)c2ccccc21 (stereo unspecified) | 4.6 | 17.0 | 2.1 | -3.8 | -12.7 | /
O=S(=O)(c1ccccc1)c1cc(O)ccc1O | 6.6 | 0.5 | 1.1 | 2.5 | -5.9 | /
CC(/C=C/c1ccccc1)=N\NC(=O)CNC(=O)c1ccccc1Cl | 6.6 | 0.5 | -3.3 | 24.7* | 0.7 | 4.6
S=C1NC2=C(CCCC2)C2(CCCCC2)N1 | 1.4 | / | 1.6 | -1.1 | 1.2 | /
CC(C)=CCC[C@](C)(O)C1CC[C@]2(C)C1[C@H](O)CC1[C@@]3(C)CC[C@H](O[C@@H]4O[C@H](CO)[C@@H](O)[C@H](O)[C@H]4O[C@@H]4O[C@H](CO)[C@@H](O)[C@H](O)[C@H]4O)C(C)(C)C3CC[C@]12C (stereo partly specified) | -0.8 | 3.4 | 1.8 | 3.3 | 3.2 | /
Cc1cccc(N=Nc2c(N)n[nH]c2-c2ccc(Cl)cc2)c1 | -12.8 | / | -0.5 | 26.2* | 10.3 | 17.5
CN(C)c1ccc(C(=O)OCC(=O)Nc2ccc(N3CCOCC3)cc2)cc1 | -3.2 | -16.2 | -0.1 | -1.0 | -14.6 | /
Cc1c(C(=O)NCc2ccc(Cl)c(Cl)c2)sc(=O)n1Cc1cccc(F)c1 | -12.3 | -3.2 | 0.5 | 25.3* | 1.8 | 13.9
COc1ccc(C(=O)NC(=S)Nc2ccc3oc(=O)ccc3c2)cc1 | -12.4 | -0.4 | 0.8 | 59.0* | 13.8 | 78.5*
O=C(COc1ccccc1[N+](=O)[O-])Nc1ccc(NC(=O)c2cc3ccccc3o2)cc1 | 5.4 | 0.0 | 2.0 | 0.7 | 5.7 | /
COc1cccc(-c2cnc3c(NC=O)cc(-c4ccc(N5CCN(C)CC5)cc4)cn23)c1 | 1.3 | / | 3.4 | 36.1* | 17.9 | 75.6*
Cc1cc(/C=N/NC(=O)Cn2c3ccccc3c(=O)c3ccccc32)c(C)n1-c1ccccc1 | 1.9 | 0.8 | 0.7 | 24.9* | 19.5 | 7.1
COc1cc(NC(=O)Cc2ccccc2)ccc1NC(=O)Cc1ccccc1 | -7.8 | 0.7 | 5.8 | 29.5* | 7.8 | 2.5
Cc1ccc(NC(=O)C(OC(=O)c2ccc(NC(N)=O)cc2)c2ccccc2)cc1Cl (stereo unspecified) | -9.2 | 5.3 | -2.3 | 27.5* | 10.6 | 19.4
CCOC1CCCc2oc(-c3ccsc3)c(-c3cnc(OC)nc3)c21 (stereo unspecified) | 7.7 | 5.1 | -12.8 | -2.9 | 5.5 | /
CCC(C)(C)NC(=O)C(c1ccc(OC)cc1)N(C(=O)CCC(=O)Nc1cc(C)on1)c1ccccc1OC (stereo unspecified) | 7.8 | 6.0 | 1.9 | 27.1* | -1.4 | 5.3
CCOC(=O)/C(C)=N/NC(=O)c1cccc([N+](=O)[O-])c1 | 3.1 | -2.8 | 5.7 | 9.3 | 5.5 | /
CCN1CCN(c2ncnc3c2cnn3-c2ccc(Cl)cc2)CC1 | -5.0 | 38.4* | 0.7 | -11.6 | -1.3 | /
C=CCN(c1ccccc1OC)S(=O)(=O)c1cccc(C(=O)OCC(=O)c2c[nH]c3ccccc23)c1 | 3.7 | / | 0.3 | 2.0 | 8.1 | /
SMILES | TDP2 absorb | Casp6 inh | LEDGF integ inh | ASAP1 GAP inh | ARFGAP1 inh | ASAP1 inh confirm
COc1ccc(C(CNC(=O)COc2cc(C)c(Cl)c(C)c2)N2CCCCC2)cc1 (stereo unspecified) | 19.1 | -3.0 | -2.2 | -5.2 | -3.2 | /
COc1ccc(C=NNC(=S)NN=Cc2ccc(OC)c(OC)c2)cc1OC | 1.0 | 1.8 | -3.4 | 33.8* | 44.2* | 59.1*
CCN(C[C@H]1N[C@@](CC)(C(=O)OC)[C@H]2C(=O)N(Cc3ccccc3)C(=O)[C@@H]12)C(=O)Nc1ccc(OC)cc1 | 4.1 | -1.8 | -1.2 | -10.6 | 7.6 | /
CCOC(=O)c1c(C)c(C(=O)NCc2ccc(OC)cc2)c(C)n1C | -3.3 | 47.6* | -4.1 | -0.5 | -3.9 | /
Cc1cc(OCC(=O)NCCO)cc(C)c1Cl | 0.8 | / | 2.6 | -5.2 | -6.4 | /
Cc1ccc(C(=O)Nc2cccc(NC(=O)c3ccc(C)c([N+](=O)[O-])c3)n2)cc1[N+](=O)[O-] | -16.0 | 1.9 | -1.5 | 28.4* | 5.1 | 28.4*
O=C(NCC1CCCO1)c1ccc[nH]1 (stereo unspecified) | 6.5 | -2.8 | -0.5 | 26.9* | 10.2 | -5.0
NS(=O)(=O)c1ccc(CCNc2nc3c(-c4cccc(F)c4)nnn3c3ccccc23)cc1 | -0.7 | / | 0.5 | 55.4* | 0.2 | 87.6*
O=c1c2ccccc2sn1-c1ccc(S(=O)(=O)N2CCCCC2)cc1 | -0.5 | / | 0.8 | 25.3* | 7.4 | 8.4
COc1ccc2c(c1)[C@]1(C[C@H](O)CO1)C(=O)N2C | 0.3 | 1.5 | 4.4 | -7.0 | -0.7 | /
COc1ccc(-c2ncn(CCC#N)c2[N+](=O)[O-])cc1 | 11.3 | / | -1.6 | 6.5 | 2.3 | /
CC(C)(C)NC(=O)NC(=O)COC(=O)c1c(F)cccc1Cl | 4.3 | 2.2 | -2.7 | 5.7 | 14.4 | /
C[C@H](CO)N1C[C@H](C)[C@H](CN(C)C(=O)Nc2ccc(F)cc2)Oc2ccc(NC(=O)NC3CCCCC3)cc2CC1=O | -6.1 | 0.1 | -4.5 | 6.2 | -1.6 | /
Cc1nnc(SCC(=O)NCc2cccs2)n1-c1ccccc1 | 3.8 | / | 2.1 | 8.1 | -6.8 | /
CCN(CC)c1nc(N)c2c(N)nc(OC)cc2c1C#N | 14.4 | 51.2* | -1.3 | 34.4* | 11.8 | -1.8
c1ccc(Nc2cccc3c(Nc4ccccc4)cccc23)cc1 | 3.9 | 1.8 | 2.0 | 12.0 | 19.6 | /
O=C(C1CCC(CNS(=O)(=O)c2ccccc2)CC1)N1CCCCC1 (stereo unspecified) | -5.5 | -0.8 | -0.3 | 28.3* | 5.8 | -0.3
COc1ccc(CCNC(=O)C2CC(=O)N(c3ccc(C)cc3)C2)cc1OC (stereo unspecified) | -14.1 | 0.3 | 2.7 | -6.5 | -2.3 | /
O=C(Oc1ccc(Br)cc1)C1CCN(C2=NS(=O)(=O)c3ccccc32)CC1 | 8.6 | 0.7 | -4.0 | 24.7* | 0.3 | 4.6
COc1ccc(C)cc1N(C(=O)CNC(=O)c1ccco1)C(C(=O)NCC1CCCO1)c1ccccc1 (stereo unspecified) | 7.7 | 1.8 | 0.1 | 13.2 | -2.4 | /
